Laboratory results as given in ChEMBL document CHEMBL5385965, “Discovery of novel positive allosteric modulators targeting GluN1/2A NMDARs as anti-stroke therapeutic agents” (RSC Med Chem, 2024).
Active and inactive are the calls of the source. No cut-off for these calls is given here.

Test system: PC-12
Test: Neuroprotective activity against glutamate-induced excitotoxicity in rat PC12 cells assessed as cell viability at 1 uM preincubated for 4 hrs followed by glutamate treatment for 24 hrs by CCK8 assay (reference value: 43.19 +/- 2.98 %)
Assay type: functional
Conditions: time 28 hrs, read-out: Activity
`COC(=O)[C@@H](Cc1ccc(O)c(O)c1)OC(=O)/C=C/c1ccc(O)c(O)c1` [METHYL ROSMARINATE] showed a viability at 1 µM of 75.2%.
`C=CCN1C[C@H](C(=O)N(CCCN(C)C)C(=O)NCC)C[C@@H]2c3cccc4[nH]cc(c34)C[C@H]21` [CABERGOLINE] gave a viability at 1 µM of 68.2%.
With `COc1cc(CCC(=O)CC(O)CCc2ccc(O)c(OC)c2)ccc1O` (configuration not stated) [HEXAHYDROCURCUMIN] the viability at 1 µM was 52.4%.

Test system: Mus musculus
Test: Neuroprotective activity against tMCAO-reperfusion induced nerve injury in C57BL/6 mouse model assessed as reduction in volume of ischemia cerebral infarction at 5 mg/kg, ip measured after 22 hrs by TTC staining based analysis relative to control
Assay type: functional
Design: scale not given: the % may be the effect or the level left
Conditions: not given
`COc1ccc(C(O)CNC(=O)/C=C/c2ccccc2)cc1` (configuration not stated) gave an Activity of 30.68%.

Test system: Mus musculus
Test: Neuroprotective activity against tMCAO-reperfusion induced nerve injury in C57BL/6 mouse model assessed as reduction in volume of ischemia cerebral infarction at 10 mg/kg, ip measured after 22 hrs by TTC staining based analysis relative to control
Assay type: functional
Design: scale not given: the % may be the effect or the level left
Conditions: not given
`COc1ccc(C(O)CNC(=O)/C=C/c2ccccc2)cc1` (configuration not stated) gave an Activity of 42.7%.

Target: T1, Glutamate NMDA receptor; GRIN1/GRIN2B (Homo sapiens) (UniProt Q05586+Q13224)
Test: […] of GluN1/N2B (unknown origin) transfected in HEK293 cells assessed as potentiation of Glu/Gly-induced calcium influx by Cal-520 AM dye based assay
Assay type: cell-based
Conditions: filed as negative allosteric modulator
Procedure, shortened: (§1)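 HEK293 cells were co-transfected 1:1 with GluN1 plus GluN2A or GluN2B at 90% confluence and seeded 40 000/well on poly-D-lysine plates overnight. Cells were loaded with Cal-520 AM for 1.5 h at 37 °C, and compounds were tested at 10 μM. Responses to Glu (2 mM)/Gly (100 μM) were recorded in HEPES-buffered Tyrode's (pH 7.2) at Ex 485/Em 515 nm every 1.6 s, expressed as area under the FMAX/F0 curve.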
For `C=CCc1ccc(O)c(-c2ccc(O)c(CC=C)c2)c1`, the Activity was “Active”.

Test system: Mus musculus
Test: Neuroprotective activity against tMCAO-reperfusion induced nerve injury in C57BL/6 mouse model assessed as reduction in volume of ischemia cerebral infarction at 10 mg/kg, ip measured after 22 hrs by TTC staining based analysis (reference value: 130.60 +/- 9.93 mm3)
Assay type: functional
Conditions: not given
Work on `COc1ccc(C(O)CNC(=O)/C=C/c2ccccc2)cc1` (configuration not stated) yielded an Activity of 74.83 mm3.
With `CC1=NN(c2ccccc2)C(=O)C1` [EDARAVONE] the Activity was 68.04 mm3.

Target: Glutamate NMDA receptor; GRIN1/GRIN2A/GRIN2B (Homo sapiens) (UniProt Q05586+Q12879+Q13224)
Test: Positive allosteric modulation of GluN1/N2A/N2B (unknown origin) transfected in HEK293 cells assessed as potentiation of Glu/Gly-induced calcium influx by Cal-520 AM dye based assay
Assay type: cell-based
Conditions: not given
For `COc1ccc(C(O)CNC(=O)/C=C/c2ccccc2)cc1` (configuration not stated), the Activity was “inactive”.

Test system: HT-22
Test: Neuroprotective activity against glutamate-induced excitotoxicity in mouse HT-22 cells assessed as cell viability at 1 uM preincubated for 4 hrs followed by glutamate treatment for 24 hrs by CCK8 assay (reference value: 35.56 +/- 2.12 %)
Assay type: functional
Conditions: time 28 hrs, read-out: Activity
Molecule `COC(=O)[C@@H](Cc1ccc(O)c(O)c1)OC(=O)/C=C/c1ccc(O)c(O)c1` [METHYL ROSMARINATE] has a viability at 1 µM of 80.4%.
Molecule `C=CCN1C[C@H](C(=O)N(CCCN(C)C)C(=O)NCC)C[C@@H]2c3cccc4[nH]cc(c34)C[C@H]21` [CABERGOLINE] has a viability at 1 µM of 73.8%.
`COc1cc(CCC(=O)CC(O)CCc2ccc(O)c(OC)c2)ccc1O` (configuration not stated) [HEXAHYDROCURCUMIN] gave a viability at 1 µM of 103%.

Target: T1, Glutamate NMDA receptor; GRIN1/GRIN2B (Homo sapiens)
Test: Positive allosteric modulation of GluN1/N2B (unknown origin) transfected in HEK293 cells assessed as potentiation of Glu/Gly-induced calcium influx by Cal-520 AM dye based assay
Assay type: cell-based
Conditions: not given
Procedure, shortened: as §1
In the case of `C=CCc1ccc(O)c(-c2ccc(O)c(CC=C)c2)c1`, the Activity is reported as “inactive”.
In the case of `COc1ccc(C(O)CNC(=O)/C=C/c2ccccc2)cc1` (configuration not stated), the Activity is reported as “inactive”.
With `COC(=O)[C@@H](Cc1ccc(O)c(O)c1)OC(=O)/C=C/c1ccc(O)c(O)c1` [METHYL ROSMARINATE] the Activity was “inactive”.
For `C=CCN1C[C@H](C(=O)N(CCCN(C)C)C(=O)NCC)C[C@@H]2c3cccc4[nH]cc(c34)C[C@H]21` [CABERGOLINE], the Activity was “inactive”.
With `COc1cc(CCC(=O)CC(O)CCc2ccc(O)c(OC)c2)ccc1O` (configuration not stated) [HEXAHYDROCURCUMIN] the Activity was “inactive”.

Test system: PC-12
Test: Neuroprotective activity against glutamate-induced excitotoxicity in rat PC12 cells assessed as cell viability at 10 uM preincubated for 4 hrs followed by glutamate treatment for 24 hrs by CCK8 assay (reference value: 43.75 +/- 2.04 %)
Assay type: functional
Conditions: time 28 hrs, read-out: Activity
`COC(=O)[C@@H](Cc1ccc(O)c(O)c1)OC(=O)/C=C/c1ccc(O)c(O)c1` [METHYL ROSMARINATE] gave a viability at 10 µM of 53.6%.
In the case of `C=CCN1C[C@H](C(=O)N(CCCN(C)C)C(=O)NCC)C[C@@H]2c3cccc4[nH]cc(c34)C[C@H]21` [CABERGOLINE], the viability at 10 µM is reported as 87.5%.
With `COc1cc(CCC(=O)CC(O)CCc2ccc(O)c(OC)c2)ccc1O` (configuration not stated) [HEXAHYDROCURCUMIN] the viability at 10 µM was 66.5%.

Target: Glutamate NMDA receptor; GRIN1/GRIN2A (Homo sapiens) (UniProt Q05586+Q12879)
Test: Positive allosteric modulation of GluN1/N2A (unknown origin) transfected in HEK293 cells assessed as potentiation of Glu/Gly-induced calcium influx by Cal-520 AM dye based assay
Assay type: cell-based
Conditions: filed as positive allosteric modulator
Procedure, shortened: as §1
In the case of `COc1ccc(C(O)CNC(=O)/C=C/c2ccccc2)cc1` (configuration not stated), the Activity is reported as “Dose-Dependent Effect”.
With `COc1cc(CCC(=O)CC(O)CCc2ccc(O)c(OC)c2)ccc1O` (configuration not stated) [HEXAHYDROCURCUMIN] the Activity was “Active”.

Test system: PC-12
Test: Neuroprotective activity against glutamate-induced excitotoxicity in rat PC12 cells assessed as cell viability at 0.1 uM preincubated for 4 hrs followed by glutamate treatment for 24 hrs by CCK8 assay (reference value: 44.89 +/- 2.08 %)
Assay type: functional
Conditions: time 28 hrs, read-out: Activity
`COC(=O)[C@@H](Cc1ccc(O)c(O)c1)OC(=O)/C=C/c1ccc(O)c(O)c1` [METHYL ROSMARINATE] showed a viability at 0.1 µM of 74.1%.
In the case of `C=CCN1C[C@H](C(=O)N(CCCN(C)C)C(=O)NCC)C[C@@H]2c3cccc4[nH]cc(c34)C[C@H]21` [CABERGOLINE], the viability at 0.1 µM is reported as 63.9%.
Work on `COc1cc(CCC(=O)CC(O)CCc2ccc(O)c(OC)c2)ccc1O` (configuration not stated) [HEXAHYDROCURCUMIN] yielded a viability at 0.1 µM of 66%.

Test system: Mus musculus
Test: Neuroprotective activity against tMCAO-reperfusion induced nerve injury in C57BL/6 mouse model assessed as recovery of neurological deficit score at 10 mg/kg, ip measured after 22 hrs
Assay type: functional, organism-based
Conditions: not given
Procedure, shortened: (§2)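 Male C57BL/6 mice (6–8 weeks, 18–22 g) were randomized and given 1, 5 or 10 mg/kg i.p. in 5% DMSO, 20% PEG300, 5% Tween-80 in saline. Under isoflurane, the left MCA was occluded with a nylon monofilament for 1.5 h, then reperfused, with body temperature held at 37 °C. Neurological scores were taken after tMCAO. n=6, mean ± SD, one-way ANOVA with Dunnett's test vs vehicle.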
In the case of `CC1=NN(c2ccccc2)C(=O)C1` [EDARAVONE], the Activity is reported as “Active”.

Test system: HT-22
Test: Neuroprotective activity against glutamate-induced excitotoxicity in mouse HT-22 cells assessed as cell viability at 0.1 uM preincubated for 4 hrs followed by glutamate treatment for 24 hrs by CCK8 assay (reference value: 30.31 +/- 2.02 %)
Assay type: functional
Conditions: time 28 hrs, read-out: Activity
In the case of `COC(=O)[C@@H](Cc1ccc(O)c(O)c1)OC(=O)/C=C/c1ccc(O)c(O)c1` [METHYL ROSMARINATE], the viability at 0.1 µM is reported as 46.3%.
Molecule `C=CCN1C[C@H](C(=O)N(CCCN(C)C)C(=O)NCC)C[C@@H]2c3cccc4[nH]cc(c34)C[C@H]21` [CABERGOLINE] has a viability at 0.1 µM of 37.7%.
Molecule `COc1cc(CCC(=O)CC(O)CCc2ccc(O)c(OC)c2)ccc1O` (configuration not stated) [HEXAHYDROCURCUMIN] has a viability at 0.1 µM of 41.4%.

Test system: not listed separately
Test: Cytotoxicity against rat PC12 cells assessed as cell viability at 10 uM incubated for 4 hrs by CCK8 assay relative to control
Assay type: toxicity, cell-based, PC-12
Conditions: read-out: Activity
`COC(=O)[C@@H](Cc1ccc(O)c(O)c1)OC(=O)/C=C/c1ccc(O)c(O)c1` [METHYL ROSMARINATE] gave a viability at 4 h, 10 µM of 69.6%.
`C=CCN1C[C@H](C(=O)N(CCCN(C)C)C(=O)NCC)C[C@@H]2c3cccc4[nH]cc(c34)C[C@H]21` [CABERGOLINE] showed a viability at 4 h, 10 µM of 94.8%.
In the case of `COc1cc(CCC(=O)CC(O)CCc2ccc(O)c(OC)c2)ccc1O` (configuration not stated) [HEXAHYDROCURCUMIN], the viability at 4 h, 10 µM is reported as 73.3%.

Test system: HT-22
Test: Neuroprotective activity against glutamate-induced excitotoxicity in mouse HT-22 cells assessed as cell viability at 10 uM preincubated for 4 hrs followed by glutamate treatment for 24 hrs by CCK8 assay (reference value: 34.80 +/- 4.02 %)
Assay type: functional
Conditions: time 28 hrs, read-out: Activity
For `COC(=O)[C@@H](Cc1ccc(O)c(O)c1)OC(=O)/C=C/c1ccc(O)c(O)c1` [METHYL ROSMARINATE], the viability at 10 µM was 25.6%.
Molecule `C=CCN1C[C@H](C(=O)N(CCCN(C)C)C(=O)NCC)C[C@@H]2c3cccc4[nH]cc(c34)C[C@H]21` [CABERGOLINE] has a viability at 10 µM of 37.4%.
In the case of `COc1cc(CCC(=O)CC(O)CCc2ccc(O)c(OC)c2)ccc1O` (configuration not stated) [HEXAHYDROCURCUMIN], the viability at 10 µM is reported as 42.9%.

Test system: Mus musculus
Test: Neuroprotective activity against tMCAO-reperfusion induced nerve injury in C57BL/6 mouse model assessed as reduction in volume of ischemia cerebral infarction at 5 mg/kg, ip measured after 22 hrs by TTC staining based analysis (reference value: 130.60 +/- 9.93 mm3)
Assay type: functional
Conditions: not given
In the case of `COc1ccc(C(O)CNC(=O)/C=C/c2ccccc2)cc1` (configuration not stated), the Activity is reported as 90.53 mm3.

Test system: Mus musculus
Test: Neuroprotective activity against tMCAO-reperfusion induced nerve injury in C57BL/6 mouse model assessed as recovery of neurological deficit score at 5 to 10 mg/kg, ip measured after 22 hrs
Assay type: functional, organism-based
Conditions: dose 5-10 mg/kg
Procedure, shortened: as §2
With `COc1ccc(C(O)CNC(=O)/C=C/c2ccccc2)cc1` (configuration not stated) the Activity was “Active”.
